Compound activity: PubChem, several laboratories
DDE Tn6 FP inh – inhibitors of Tn6 peptide binding to fibrin DD(E), primary screen, biochemical, fluorescence polarization, human fibrin, Tn6 probe; Fibrinogen beta chain (Homo sapiens), P02675; Fibrin DD(E) TRITC-Tn6 fluorescence polarization displacement; inhibition, % at 8.3 µM; actives 0.21% (n = 370,000);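 active = inhibition above a per-campaign cutoff: mean of compounds within control limits plus 3 SD, cut at about 15% in these data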;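 also: 0% = median of all compound wells on the plate and 100% = blocking peptide control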
Target sequence (P02675 whole entry, looked up): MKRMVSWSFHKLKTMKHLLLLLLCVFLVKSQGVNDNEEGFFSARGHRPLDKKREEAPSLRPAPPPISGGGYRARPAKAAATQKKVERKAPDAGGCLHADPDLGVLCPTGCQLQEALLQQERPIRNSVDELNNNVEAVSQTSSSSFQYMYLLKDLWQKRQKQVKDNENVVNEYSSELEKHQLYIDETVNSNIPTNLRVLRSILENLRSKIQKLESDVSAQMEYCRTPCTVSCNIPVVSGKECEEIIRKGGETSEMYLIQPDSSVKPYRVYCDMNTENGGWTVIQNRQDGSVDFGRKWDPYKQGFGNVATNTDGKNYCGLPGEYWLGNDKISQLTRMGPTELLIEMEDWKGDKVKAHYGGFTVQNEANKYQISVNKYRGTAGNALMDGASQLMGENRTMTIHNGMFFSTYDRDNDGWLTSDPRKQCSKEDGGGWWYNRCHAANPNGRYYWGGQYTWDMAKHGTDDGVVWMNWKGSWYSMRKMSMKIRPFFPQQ
CRFBP-R2 block – antagonists of CRF-BP/CRF-R2 complex, primary screen, cell-based, HEK293, calcium dye fluorescence, uHTS | CRF-induced calcium fluorescence | inhibition, % at 11.8 µM | actives 0.59% (n = 350,000) | AID 588475, 2011;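 active = inhibition of the ligand-induced calcium signal above about 50% at the single tested concentration, limit read from the data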
CRFR2-BP ag – agonists of CRF-BP/CRF-R2 complex, primary screen, cell-based, HEK293, calcium dye fluorescence, uHTS; AID 588473, 2011; calcium dye fluorescence (FLIPR); percent of saturating CRF peptide response; CRF-binding protein / CRF receptor 2 complex (human); activation, % at 13.2 µM; actives 0.46% (n = 350,000);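 active = activation of at least 50%, plus an integration ratio under a set limit after plate pattern correction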;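 also: plate controls were neutral control wells without compound for no effect and CRF at EC100 for full effect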
DDE Tn7 FP inh – inhibitors of Tn7 peptide binding to fibrin DD(E), primary screen, biochemical, fluorescence polarization, human fibrin, Tn7 probe | inhibition, % at 8.3 µM | FP displacement of FITC-Tn7 peptide from fibrin DD(E); 0% = median of compound wells per plate | actives 0.13% (n = 370,000);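 active = inhibition above the mean of compounds falling within the control limits plus 3 SD of them, cut at about 14% in these data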;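 also: 0% = plate median of compound wells and 100% = 10 µM Aha-Tn7 peptide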
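Assay system: human fibrin DD(E) protein / Input: 2 µM fibrin DD(E) / Benchmarks: high control of 10 µM Aha-Tn7 peptide / Measured by: fluorescence polarization of the labelled Tn7 tracer / Medium: Tris buffer with calcium and detergent, pH 7.8 / Timing: 10 min compound pre-incubation, 3 h probe incubation at room temperature / Repeats: one replicate per compound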
Active calls of the source: *. In the library only some 1.2% were active in any assay of this set; here they are far more common.

How did O=C(NCCN1CCC2(CC1)C(=O)NCN2c1ccccc1)c1ccc2ccccc2c1 do in these assays?
DDE Tn6 FP inh: 5; DDE Tn7 FP inh: 2

What do the screens show for `CC1=C(C)CC2(C(=O)NC(=S)NC2=O)C(C)C1` (stereo not drawn)?
DDE Tn6 FP inh: -1; CRFBP-R2 block: -140; CRFR2-BP ag: 150*; DDE Tn7 FP inh: 5

How did CC1(C)CSC(=NCc2ccccc2)N1 do in these assays?
DDE Tn6 FP inh: 2; CRFBP-R2 block: 4; CRFR2-BP ag: 191*; DDE Tn7 FP inh: -5

Results for O=C(N/N=C/c1c(O)n(CCC2=CCCCC2)c(=O)[nH]c1=O)c1ccccc1 ?
DDE Tn6 FP inh: 0; CRFBP-R2 block: 25; CRFR2-BP ag: 2; DDE Tn7 FP inh: -1

Results for O=C(NC1CCCCC1)N1Cc2cc(Br)ccc2-n2nncc2C1 ?
DDE Tn6 FP inh: 1; DDE Tn7 FP inh: -2

Results for COc1ccccc1N1CCN(Cc2c(F)cccc2Cl)CC1 ?
DDE Tn6 FP inh: -3; CRFBP-R2 block: 61*; CRFR2-BP ag: 0; DDE Tn7 FP inh: 7

What do the screens show for `Cc1ccc2c(c1)Oc1ccccc1N=C2`?
DDE Tn6 FP inh: 4; CRFBP-R2 block: 65*; CRFR2-BP ag: 1; DDE Tn7 FP inh: 2

What do the screens show for `O=S(=O)(c1ccc(Cl)cc1)N1CN2CCN(C2)C1`?
DDE Tn6 FP inh: 5; CRFBP-R2 block: 2; CRFR2-BP ag: -1; DDE Tn7 FP inh: 6

What do the screens show for `C=C1C(=O)C(C)=C2C(=O)N3Cc4[nH]c5ccccc5c4CC3(C(=O)OC)C12` (stereo not drawn)?
DDE Tn6 FP inh: 8; DDE Tn7 FP inh: 1

How did O=C(N/N=C/c1c(O)n(CCC2=CCCCC2)c(=S)[nH]c1=O)c1ccccc1 do in these assays?
DDE Tn6 FP inh: 2; CRFBP-R2 block: 55*; CRFR2-BP ag: 1; DDE Tn7 FP inh: 1

Results for O=C1NC(=S)N(c2ccc(F)cc2)C(=O)/C1=C\c1ccoc1 ?
CRFBP-R2 block: -8; CRFR2-BP ag: 1

What do the screens show for `COc1cccc(C(=O)C2CCCN(C3CCOCC3)C2)c1` (stereo not drawn)?
DDE Tn6 FP inh: 9; CRFBP-R2 block: 2; CRFR2-BP ag: 1; DDE Tn7 FP inh: 5

How did O=P(OCCCl)(OCCCl)OCCCl do in these assays?
DDE Tn6 FP inh: 0; DDE Tn7 FP inh: 2

How did CCCCn1c(O)c(/C=C/C=Nc2ccccc2)c(=O)[nH]c1=O do in these assays?
DDE Tn6 FP inh: -1; CRFBP-R2 block: -134; CRFR2-BP ag: 113*; DDE Tn7 FP inh: -5

Results for CN1C(=O)C(=Cc2ccc(N3CCOCC3)o2)C(=O)N(C)C1=S ?
DDE Tn6 FP inh: -3; CRFBP-R2 block: -201; CRFR2-BP ag: 239*; DDE Tn7 FP inh: -2

How did Oc1c(Br)c(Br)c(Br)c(Br)c1Br do in these assays?
CRFBP-R2 block: 58*; CRFR2-BP ag: -2

How did COC(=O)CC1(CC(=O)OC)C(=O)N(c2ccccc2)C(=O)N(c2ccccc2)C1=O do in these assays?
DDE Tn6 FP inh: -1; CRFBP-R2 block: -22; CRFR2-BP ag: 10; DDE Tn7 FP inh: -10

What do the screens show for `Cc1nn(Cc2ccccc2)c(Cl)c1C(=O)NC1CCCc2ccccc21` (stereo not drawn)?
DDE Tn6 FP inh: 3; CRFBP-R2 block: 90*; CRFR2-BP ag: 2; DDE Tn7 FP inh: -2

How did CC1=CC(=O)OC2CC3OC4C[C@@H](C)C5OC6CC7O[C@]8(C)C/C=C\C9OC%10CC%11OC(CC(C)C%12OCCO%12)CC(O)[C@]%11(C)OC%10CC9OC8C[C@]7(C)O[C@]6(C)CCC5OC4C[C@]3(C)OC12 (stereo partly drawn) do in these assays?
CRFBP-R2 block: -32; CRFR2-BP ag: 75*

Results for O=[N+]([O-])c1ccccc1Cl ?
DDE Tn6 FP inh: -2; CRFBP-R2 block: 12; CRFR2-BP ag: -2; DDE Tn7 FP inh: 3

Results for CCN(CC)c1ccc(N=Cc2c(O)n(CCc3ccc(OC)c(OC)c3)c(=O)[nH]c2=O)cc1 ?
DDE Tn6 FP inh: 1; CRFBP-R2 block: -115; CRFR2-BP ag: 127*; DDE Tn7 FP inh: -9

Results for Cc1cc(N2CCNC[C@H]2C)ccc1N1CC[C@H](O)C1 ?
DDE Tn6 FP inh: 7; DDE Tn7 FP inh: 0

How did CCOC(=O)CC[C@@H]1CC[C@]2(CCCN(Cc3cccnc3)C2)O1 do in these assays?
DDE Tn6 FP inh: -4; DDE Tn7 FP inh: -3

How did CN1C[C@H](O)[C@H]2C[C@@H]1c1ccccc1O2 do in these assays?
DDE Tn6 FP inh: 6; DDE Tn7 FP inh: -1

Results for COCCCn1c(-c2ccc(OC)cc2)cc(C(=O)NC2CCCCCCC2)c1C ?
DDE Tn6 FP inh: 2; CRFBP-R2 block: 86*; CRFR2-BP ag: -3; DDE Tn7 FP inh: 0

What do the screens show for `CCN1C(=O)C(=Cc2ccc(N3CCOCC3)o2)C(=O)N(CC)C1=S`?
DDE Tn6 FP inh: 1; CRFBP-R2 block: -68; CRFR2-BP ag: 36; DDE Tn7 FP inh: 2

How did Cc1ccc(N2C(=O)CC(=O)NC2=O)cc1 do in these assays?
DDE Tn6 FP inh: 1; CRFBP-R2 block: 10; CRFR2-BP ag: 2; DDE Tn7 FP inh: -3

Results for O=C1NC(=O)C(=Cc2cn(CCOc3ccc4c(c3)OCO4)c3ccccc23)C(=O)N1 ?
CRFBP-R2 block: -57; CRFR2-BP ag: 59*

How did CN1CCN(c2ccc(/C=C3\C(=O)NC(=S)N(c4cccc(Br)c4)C3=O)o2)CC1 do in these assays?
DDE Tn6 FP inh: 9; CRFBP-R2 block: -180; CRFR2-BP ag: 164*; DDE Tn7 FP inh: 4

Results for CC(=O)N1N=C2C3CCN(CC3)C2C1c1cccc2ccccc12 (stereo not drawn) ?
DDE Tn6 FP inh: 1; CRFBP-R2 block: -132; CRFR2-BP ag: 81*; DDE Tn7 FP inh: 1

How did CCCC/C(C)=C/[C@@H](NP(=O)(c1ccccc1)c1ccccc1)c1ccccc1 do in these assays?
DDE Tn6 FP inh: 5; CRFBP-R2 block: -9; CRFR2-BP ag: 1; DDE Tn7 FP inh: 14*

Results for CN1c2ccc(Br)cc2[C@@H]2NCC[C@@H]2[C@@H]1CO ?
DDE Tn6 FP inh: 9; DDE Tn7 FP inh: 5

How did Cc1ccc(N2C(=O)CC(=O)NC2=O)c(C)c1 do in these assays?
DDE Tn6 FP inh: 6; CRFBP-R2 block: 57*; CRFR2-BP ag: -1; DDE Tn7 FP inh: -1

How did COc1ccc2c(c1OC)CN1CCc3cc4c(cc3[C@H]1C2)OCO4 do in these assays?
CRFBP-R2 block: -5; CRFR2-BP ag: 1

How did CN(C)C1=NP(N(C)C)(N(C)C)=NC(c2ccccc2)=N1 do in these assays?
DDE Tn6 FP inh: 6; CRFBP-R2 block: 52*; CRFR2-BP ag: -1; DDE Tn7 FP inh: -14

What do the screens show for `CCCCC(=O)N/N=C/c1c(O)n(CCc2ccccc2)c(=O)[nH]c1=O`?
DDE Tn6 FP inh: 0; CRFBP-R2 block: 22; CRFR2-BP ag: 1; DDE Tn7 FP inh: -7
